In ChEMBL document CHEMBL2412970, “Synthesis and anticancer activity of 2,4-disubstituted furo[3,2-b]indole derivatives” (Eur J Med Chem, 2013):

Tests used:
[1] = test system: HL-60; test: Cytotoxicity against human HL60 cells after 48 hrs by MTT assay; assay type: functional, cell-based; settings: HL-60, 48 h
Method in brief: (§1)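 Cells were treated with a range of concentrations for 48 h. Viability was read by MTT: formazan was dissolved in DMSO and absorbance read at 570 nm. Untreated or 0.1% DMSO cells served as control. Data are mean from three independent experiments. HL-60, H460 and COLO 205 were kept in RPMI-1640 with 10% FBS and penicillin/streptomycin.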

[2] = Cytotoxicity against human Hep3B cells after 48 hrs by MTT assay; assay type: functional, cell-based, Hep 3B2
[3] = test system: Detroit 551; test: Cytotoxicity against human Detroit 551 cells after 48 hrs by MTT assay; assay type: cell-based; settings: Detroit 551, 48 h
[4] = test system: COLO 205; test: Cytotoxicity against human COLO205 cells after 48 hrs by MTT assay; assay type: functional, cell-based; settings: COLO 205, 48 h; method in brief: as §1
[5] = test system: A498; test: Cytotoxicity against human A498 cells after 48 hrs by MTT assay; assay type: functional, cell-based; settings: A498, 48 h
[6] = Cytotoxicity against human H460 cells after 48 hrs by MTT assay; assay type: functional, cell-based; settings: NCI-H460, 48 h; method in brief: as §1
[7] = test system: A498; test: Ratio of YC-1 IC50 to compound IC50 for human A498 cells after 48 hrs by MTT assay; assay type: functional

| SMILES | IC50 [1] | IC50 [2] | IC50 [3] | IC50 [4] | IC50 [5] | IC50 [6] | Ratio IC50 [7] |
| --- | --- | --- | --- | --- | --- | --- | --- |
| COC(=O)c1cc2c(o1)c1ccccc1n2Cc1ccc(Cl)cc1 | > 50 µM | > 50 µM | > 50 µM | > 50 µM | > 50 µM | > 50 µM |  |
| CCn1c2ccccc2c2oc(C(=O)O)cc21 | > 50 µM | > 50 µM | > 50 µM | > 50 µM | > 50 µM | > 50 µM |  |
| OCc1cc2c(o1)c1ccccc1n2Cc1ccc2c(c1)OCO2 | > 50 µM | > 50 µM | > 50 µM | > 50 µM | 0.27 µM | > 50 µM |  |
| CCn1c2ccccc2c2oc(C(=O)OC)cc21 | > 50 µM | > 50 µM | > 50 µM | > 50 µM | > 50 µM | > 50 µM |  |
| COc1ccc(Cn2c3ccccc3c3oc(CO)cc32)cc1 | 54.5 µM | 45.9 µM | > 50 µM | 29.8 µM | 0.36 µM | 42.9 µM |  |
| COC(=O)c1cc2[nH]c3ccccc3c2o1 | > 50 µM | > 50 µM | > 50 µM | > 50 µM | > 50 µM | > 50 µM |  |
| COC(=O)c1cc2c(o1)c1ccccc1n2Cc1ccc(C(=O)OC)s1 | > 50 µM | > 50 µM | > 50 µM | > 50 µM | > 50 µM | > 50 µM |  |
| Cn1c2ccccc2c2oc(C(=O)O)cc21 | > 50 µM | > 50 µM | > 50 µM | > 50 µM | > 50 µM | > 50 µM |  |
| OCc1cc2c(o1)c1ccccc1n2Cc1cccc(F)c1 | 25 µM | 44 µM | > 50 µM | > 50 µM | 0.59 µM | 50 µM |  |
| COC(=O)c1ccc(Cn2c3ccccc3c3oc(C(=O)OC)cc32)o1 | 50 µM | > 50 µM | > 50 µM | > 50 µM | > 50 µM | > 50 µM |  |
| CCn1c2ccccc2c2oc(CO)cc21 | > 50 µM | > 50 µM | > 50 µM | > 50 µM | 3.7 µM | 50 µM |  |
| COC(=O)c1cc2c(o1)c1ccccc1n2Cc1ccc(OC)cc1 | > 50 µM | 58.6 µM | > 50 µM | > 50 µM | > 50 µM | > 50 µM |  |
| COc1cccc(Cn2c3ccccc3c3oc(CO)cc32)c1 | 35.4 µM | 31.9 µM | > 50 µM | 31.9 µM | 0.33 µM | 52 µM |  |
| COC(=O)c1cc2c(o1)c1ccccc1n2C | > 50 µM | > 50 µM | > 50 µM | > 50 µM | > 50 µM | 50 µM |  |
| OCc1cc2c(o1)c1ccccc1n2Cc1ccc(CO)[se]1 | > 50 µM | > 50 µM | > 50 µM | > 50 µM | 0.23 µM | > 50 µM | 1.5 |
| OCc1cc2c(o1)c1ccccc1n2Cc1ccc(F)cc1 | > 50 µM | 44.2 µM | > 50 µM | 35.9 µM | 0.69 µM | 36.7 µM |  |
| OCc1ccc(Cn2c3ccccc3c3oc(CO)cc32)cc1 | > 50 µM | > 50 µM | > 50 µM | > 50 µM | 0.47 µM | > 50 µM |  |
| OCc1cc2[nH]c3ccccc3c2o1 | > 50 µM | > 50 µM | > 50 µM | > 50 µM | 21.8 µM | > 50 µM |  |
| COC(=O)c1cc2c(o1)c1ccccc1n2Cc1cccc(Cl)c1 | > 50 µM | > 50 µM | > 50 µM | > 50 µM | > 50 µM | > 50 µM |  |
| Cn1c2ccccc2c2oc(CO)cc21 | > 50 µM | > 50 µM | > 50 µM | > 50 µM | 4.6 µM | 50 µM |  |
| OCc1cc2c(o1)c1ccccc1n2Cc1ccc(CO)s1 | > 50 µM | > 50 µM | > 50 µM | > 50 µM | 0.69 µM | > 50 µM |  |

| SMILES | IC50 [1] | IC50 [2] | IC50 [3] | IC50 [4] | IC50 [5] | IC50 [6] | Ratio IC50 [7] |
| --- | --- | --- | --- | --- | --- | --- | --- |
| OCc1cccc(Cn2c3ccccc3c3oc(CO)cc32)c1 | > 50 µM | 50 µM | > 50 µM | > 50 µM | 0.37 µM | > 50 µM |  |
| COC(=O)c1cc2c(o1)c1ccccc1n2Cc1ccccc1 | > 50 µM | > 50 µM | > 50 µM | > 50 µM | > 50 µM | > 50 µM |  |
| COC(=O)c1cccc(Cn2c3ccccc3c3oc(C(=O)OC)cc32)c1 | 16.5 µM | 50 µM | > 50 µM | > 50 µM | > 50 µM | > 50 µM |  |
| OCc1cc2c(o1)c1ccccc1n2Cc1ccccc1Cl | 16.8 µM | 43.1 µM | > 50 µM | 26.7 µM | 5.5 µM | 30.5 µM |  |
| O=C(O)c1cc2c(o1)c1ccccc1n2Cc1ccccc1 | > 50 µM | > 50 µM | > 50 µM | > 50 µM | > 50 µM | > 50 µM |  |
| OCc1cc2c(o1)c1ccccc1n2Cc1ccccc1 | > 50 µM | 50 µM | > 50 µM | 30.6 µM | 0.24 µM | > 50 µM | 1.5 |
| COC(=O)c1cc2c(o1)c1ccccc1n2Cc1cccc(OC)c1 | > 50 µM | > 50 µM | > 50 µM | > 50 µM | > 50 µM | > 50 µM |  |
| OCc1ccc(-c2nn(Cc3ccccc3)c3ccccc23)o1 |  |  |  |  | 0.37 µM |  |  |
| OCc1cc2c(o1)c1ccccc1n2Cc1ccccc1F | > 50 µM | 50 µM | > 50 µM | 40.9 µM | 0.43 µM | > 50 µM |  |
| COC(=O)c1cc2c(o1)c1ccccc1n2Cc1ccc(C(=O)OC)[se]1 | > 25 µM | > 25 µM | > 25 µM | > 50 µM | > 50 µM | > 25 µM |  |
| COC(=O)c1cc2c(o1)c1ccccc1n2Cc1ccccc1F | > 50 µM | > 50 µM | > 50 µM | > 50 µM | > 50 µM | > 50 µM |  |
| COC(=O)c1cc2c(o1)c1ccccc1n2Cc1ccccc1Cl | > 50 µM | > 50 µM | > 50 µM | > 25 µM | > 50 µM | > 50 µM |  |
| COC(=O)c1cc2c(o1)c1ccccc1n2Cc1cccc(F)c1 | > 50 µM | > 50 µM | > 50 µM | > 50 µM | > 50 µM | > 50 µM |  |
| COC(=O)c1cc2c(o1)c1ccccc1n2Cc1ccc2c(c1)OCO2 | > 50 µM | > 50 µM | > 50 µM | > 50 µM | > 50 µM | > 50 µM |  |
| OCc1cc2c(o1)c1ccccc1n2Cc1ccc(Cl)cc1 | 38.9 µM | 36.2 µM | 44.4 µM | 8.1 µM | 0.79 µM | 31.3 µM |  |
| COC(=O)c1cc2c(o1)c1ccccc1n2Cc1ccc(F)cc1 | > 50 µM | > 50 µM | > 50 µM | > 50 µM | > 50 µM | > 50 µM |  |
| O=C(O)c1cc2[nH]c3ccccc3c2o1 | > 50 µM | > 50 µM | > 50 µM | > 50 µM | > 50 µM | > 50 µM |  |
| COC(=O)c1cc2c(o1)c1ccccc1n2Cc1ccccc1OC | 25.1 µM | 50 µM | > 50 µM | 32.9 µM | > 50 µM | > 50 µM |  |
| OCc1cc2c(o1)c1ccccc1n2Cc1cccc(Cl)c1 | 14.7 µM | 29.8 µM | > 50 µM | 26.4 µM | 1.1 µM | 50 µM |  |
| COC(=O)c1ccc(Cn2c3ccccc3c3oc(C(=O)OC)cc32)cc1 | > 50 µM | > 50 µM | > 50 µM | > 50 µM | > 50 µM | > 50 µM |  |
| COc1ccccc1Cn1c2ccccc2c2oc(CO)cc21 | 13.3 µM | 24.6 µM | 60.5 µM | 28.3 µM | 4.3 µM | 30.8 µM |  |
